Test results published in PubChem BioAssay AID1496 (Sanford-Burnham Center for Chemical Genomics, 2009).
“And” between values parts separate entries of the source, which are not always exact repeats. Identical values can stand only once. Among all 220,000 compounds or so, about 990 (0.45%) were called active.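 Rule for the calls: active = inhibition over about 50% at 20 µM in the single-dose screen (limit read from the data); inactive = the rest.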 Only a selection was taken, and actives are over-represented in it overall. Some compounds were tested as several samples or in several runs, with calls that do not always agree.

Biological target: Runt-related transcription factor 1 (Homo sapiens) + Core-binding factor subunit beta (Homo sapiens) (UniProt Q01196+Q13951)
Test: inhibitors of RUNX1 Runt–CBFb binding, primary screen, biochemical, FRET, Cerulean-Runt, Venus-CBFb, uHTS (AID 1496);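 note: 0% = DMSO wells and 100% = excess unlabeled CBFb competitor control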
Conditions: Cerulean-Runt/Venus-CBFb FRET ratio 530/480, 1 h; at 20 µM; stronger effect = higher value
In short: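 Measured by: fluorescence energy transfer, 422 nm excitation, 530/480 nm emission; Assay system: Cerulean-Runt domain; Medium: Tris pH 7.5 buffer with BSA; Measure: loss of energy transfer signal; Controls: 5 µM unlabeled CBFb as full-inhibition high control; Incubation: protein complex preformed 1 h, compound exposure 1 h, room temperature, dark.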

Runt-related transcription factor 1 (Homo sapiens) + Core-binding factor subunit beta (Homo sapiens), sequence (Q01196 whole entry, looked up): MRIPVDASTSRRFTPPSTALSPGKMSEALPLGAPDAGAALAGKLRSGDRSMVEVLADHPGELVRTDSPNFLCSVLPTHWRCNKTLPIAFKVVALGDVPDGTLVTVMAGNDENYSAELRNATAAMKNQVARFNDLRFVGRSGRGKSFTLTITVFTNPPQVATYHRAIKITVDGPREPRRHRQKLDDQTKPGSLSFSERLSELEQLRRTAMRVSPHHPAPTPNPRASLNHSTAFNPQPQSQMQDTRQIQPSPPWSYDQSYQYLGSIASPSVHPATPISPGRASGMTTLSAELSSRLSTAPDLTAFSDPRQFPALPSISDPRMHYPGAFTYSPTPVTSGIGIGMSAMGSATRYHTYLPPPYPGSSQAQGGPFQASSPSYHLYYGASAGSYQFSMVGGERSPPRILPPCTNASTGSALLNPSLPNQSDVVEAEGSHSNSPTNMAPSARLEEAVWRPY
Runt-related transcription factor 1 (Homo sapiens) + Core-binding factor subunit beta (Homo sapiens), sequence (Q13951 whole entry, looked up): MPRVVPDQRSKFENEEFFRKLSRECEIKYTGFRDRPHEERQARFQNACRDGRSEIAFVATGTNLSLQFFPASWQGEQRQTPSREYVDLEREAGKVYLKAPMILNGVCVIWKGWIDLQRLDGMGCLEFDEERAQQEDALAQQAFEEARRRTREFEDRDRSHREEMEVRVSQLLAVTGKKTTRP

**Q.** Which inhibition does the source give for O=C(CNCc1cccs1)Nc1cc(S(=O)(=O)N2CCCC2)ccc1Cl here?
**A.** 4.6% (inactive)

**Q.** With CSc1nc(-c2ccco2)nn1C(=O)c1ccccc1Cl as the molecule, how does the inhibition read?
**A.** -3.7% (inactive)

**Q.** For CCn1c(SCC(=O)N/N=C/c2ccncc2)nc2ccccc21, which inhibition is on record?
**A.** -0.7% (inactive)

**Q.** How did the inhibition turn out when Cc1noc(C)c1-c1nc(CSc2ccc(Cl)cc2)no1 was run?
**A.** 0.4% (inactive)

**Q.** How did the inhibition turn out when Cc1noc(C)c1COC(=O)COc1ccc(-c2ccccc2)cc1 was run?
**A.** -2.6% (inactive)

**Q.** Cn1nnc(NC(=S)NC(=O)c2ccccc2)n1 was tested. Which inhibition did it give?
**A.** 10.1% (inactive)

**Q.** Cc1c(Cc2ccccc2)c(=O)oc2cc(OCC(N)=O)ccc12 was tested. Which inhibition did it give?
**A.** -0.8% (inactive)

**Q.** O=[N+]([O-])c1ccc2c(c1)C(O)n1nc(-c3ccccc3)nc1S2 (stereo not drawn) was tested. Which inhibition did it give?
**A.** -0.7% (inactive)

**Q.** How did the inhibition turn out when Cc1ccc(-c2cn3cc([N+](=O)[O-])ccc3n2)cc1 was run?
**A.** 67.1% (active)

**Q.** Which inhibition does the source give for COc1ccc(S(=O)(=O)Nc2ccc3oc(C)c(C(C)=O)c3c2)cc1 here?
**A.** 0.3% (inactive)

**Q.** For CCN1C(=O)/C(=C2/Sc3ccccc3N2CCCS(=O)(=O)O)SC1=S, which inhibition is on record?
**A.** 44.8% (inactive) and 56.4% (active)

**Q.** How did the inhibition turn out when Cc1cc(C)c2c3c(sc2n1)C(c1ccccc1)C(C#N)=C(N)O3 (stereo not drawn) was run?
**A.** 66.6% (active)

**Q.** With CCOc1ccc(/C=N/NC(=O)CSc2ccccn2)cc1O as the molecule, how does the inhibition read?
**A.** 2.9% (inactive)

**Q.** How did the inhibition turn out when COc1ccc(C2/C=C\CN(CC(C)C)CC(=O)N2Cc2ccc(F)cc2)cc1 (stereo not drawn) was run?
**A.** 0% (inactive)

**Q.** How did the inhibition turn out when COC(=O)c1cc(NC(=O)c2ccco2)ccc1N1CCOCC1 was run?
**A.** 0.9% (inactive)

**Q.** With CCCC(=O)N1c2ccccc2NC2=C(C(=O)CCC2)C1c1ccc(F)cc1 (stereo not drawn) as the molecule, how does the inhibition read?
**A.** -0.4% (inactive)

**Q.** How did the inhibition turn out when O=C(NCC1CCCO1)c1cc(-c2ccccc2)nc2ccccc12 (stereo not drawn) was run?
**A.** 1.5% (inactive)

**Q.** With CC(C)(C)c1ccc(C(=O)NCCn2c(N)c(C#N)c3nc4ccccc4nc32)cc1 as the molecule, how does the inhibition read?
**A.** 72.8% (active)

**Q.** How did the inhibition turn out when O=C(Cn1c(-c2ccccn2)nc2ccccc21)NCCN1CCOCC1 was run?
**A.** 0.6% (inactive)

**Q.** For Nc1c(Cl)cc(S(N)(=O)=O)cc1S(N)(=O)=O, which inhibition is on record?
**A.** 0% (inactive)

**Q.** CCCN1C2=C(C(=O)CCC2)C(c2ccc(O)c(Br)c2)C2=C1CCCC2=O was tested. Which inhibition did it give?
**A.** 53.1% (active)

**Q.** CN(C)S(=O)(=O)c1ccc(Cl)c(NC(=O)COC(=O)CC(NC(N)=O)c2ccc(Cl)cc2)c1 (stereo not drawn) was tested. Which inhibition did it give?
**A.** -1.9% (inactive)

**Q.** CCC1=C(C(=O)OC)C(c2cc(OC)ccc2OC)C(C#N)=C(N)O1 (stereo not drawn) was tested. Which inhibition did it give?
**A.** 2% (inactive)

**Q.** CC(C)c1c(O)nc(SCCOc2ccc(Cl)cc2)[nH]c1=O was tested. Which inhibition did it give?
**A.** 0.6% (inactive)

**Q.** Which inhibition does the source give for CCNc1nc(NCC)nc(N/N=C/c2ccc(O)c(OC)c2)n1 here?
**A.** 10% (inactive)

**Q.** Which inhibition does the source give for COc1ccc(-c2cn3ccc(C)cc3n2)cc1 here?
**A.** 0.2% (inactive)

**Q.** Cc1cc(F)ccc1NC(=O)C(C)n1c2ccccc2c2nc(=O)cc(C)n21 (stereo not drawn) was tested. Which inhibition did it give?
**A.** 1.5% (inactive)

**Q.** With CCOC(=O)C1CCN(C(=O)Cn2cc(C#N)c3ccccc32)CC1 as the molecule, how does the inhibition read?
**A.** 0.6% (inactive)

**Q.** With CCOC(=O)c1c(NC(=S)Nc2ccccc2)sc2c1CCN(C)C2 as the molecule, how does the inhibition read?
**A.** 66.5% (active)

**Q.** CC[C@@H](C)[C@@H](C(=O)N1CCN(C(=O)OC(C)(C)C)CC1)n1cc(CCC(=O)O)nn1 was tested. Which inhibition did it give?
**A.** 2.1% (inactive)

**Q.** Which inhibition does the source give for Cn1c(C(=O)O)ccc1S(=O)(=O)N(Cc1ccccc1)Cc1ccccc1 here?
**A.** 0.9% (inactive)

**Q.** How did the inhibition turn out when CCOC(=O)c1c(NC(=O)NC(C)(C)C)sc2c1CCN(C)C2 was run?
**A.** 4.1% (inactive)

**Q.** With CC(C)=C(NC(=O)c1ccco1)C(=O)NCCc1nc2ccccc2[nH]1 as the molecule, how does the inhibition read?
**A.** 1.2% (inactive)

**Q.** For COc1ccc2nc(N3CCCC(O)C3)c(C#N)cc2c1 (stereo not drawn), which inhibition is on record?
**A.** 81.1% (active)

**Q.** Which inhibition does the source give for Cn1nc(C(F)(F)F)c(-c2ccc(F)cc2)c1NC(=O)CSCC(=O)O here?
**A.** 3.4% (inactive)

**Q.** How did the inhibition turn out when CCCC(=O)Nc1nnc(-c2ccccc2)o1 was run?
**A.** 0.1% (inactive)

**Q.** For CCCN(CCC)S(=O)(=O)c1ccc(C(=O)N2CC3CCC(CC3)C2)cc1, which inhibition is on record?
**A.** -0.8% (inactive)

**Q.** How did the inhibition turn out when COc1ccc(OC(C)C(=O)NCCc2nc3ccccc3[nH]2)cc1 (stereo not drawn) was run?
**A.** -0.9% (inactive)

**Q.** COC(=O)c1ccc(C(=O)OC)c(NC(=S)N2CCCCC2)c1 was tested. Which inhibition did it give?
**A.** 54% (active)

**Q.** CCOc1cccc(/C=N/NC(=S)NCCN2CCOCC2)c1O was tested. Which inhibition did it give?
**A.** -15.6% (inactive)

**Q.** With COc1ccc(C2C(C#N)=C(N)Oc3cc(N)ccc32)cc1OC (stereo not drawn) as the molecule, how does the inhibition read?
**A.** 77.7% (active)

**Q.** Which inhibition does the source give for CCc1cccc2c(C=C(C#N)C#N)cn(CC(=O)N3CCCCC3)c12 here?
**A.** 91.4% (active)

**Q.** With CCN(CC)S(=O)(=O)c1ccc(N2CCOCC2)c(NC(=O)C2COc3ccccc3O2)c1 (stereo not drawn) as the molecule, how does the inhibition read?
**A.** 84.6% (active)

**Q.** For N=c1oc2ccccc2cc1C(=O)N/N=C/c1ccccc1, which inhibition is on record?
**A.** -2.3% (inactive)

**Q.** Which inhibition does the source give for CCOC(=O)c1c(NC(=S)Nc2ccccc2C)sc2c1CCC2 here?
**A.** 10.3% (inactive)

**Q.** With Cc1ccc(-c2cn3cc(C)ccc3n2)cc1 as the molecule, how does the inhibition read?
**A.** -4.5% (inactive)

**Q.** How did the inhibition turn out when N#CC1=C(N)Oc2c(sc3ccccc23)C1c1ccco1 (stereo not drawn) was run?
**A.** 15.7% (inactive)

**Q.** For COc1ccc2c(CN3CCN(S(=O)(=O)c4cccs4)CC3)cc(=O)oc2c1, which inhibition is on record?
**A.** -1.9% (inactive)

**Q.** How did the inhibition turn out when CCCNC(=O)c1c(N)n(-c2ccc(S(N)(=O)=O)cc2)c2nc3ccccc3nc12 was run?
**A.** 33% (inactive)

**Q.** With COCc1[nH]nc2c1C(C1C=CCCC1)C(C#N)=C(N)O2 (stereo not drawn) as the molecule, how does the inhibition read?
**A.** -0.2% (inactive)

**Q.** Which inhibition does the source give for O=C(NCc1ccco1)C1CCCN(S(=O)(=O)c2ccccc2)C1 (stereo not drawn) here?
**A.** -0.1% (inactive)

**Q.** With COc1ccc(Cl)cc1CSc1ncn[nH]1 as the molecule, how does the inhibition read?
**A.** -0.7% (inactive)

**Q.** For CSc1nnc(-c2ccncc2)n1CCCN1CCCC1=O, which inhibition is on record?
**A.** -5.5% (inactive)

**Q.** Which inhibition does the source give for CCC(=O)c1ccc(OCC(=O)Nc2ccc3nc(C)sc3c2)cc1 here?
**A.** 1.3% (inactive)

**Q.** With C=CCSc1nnc(NC(=O)c2ccc(NC(C)=O)cc2)s1 as the molecule, how does the inhibition read?
**A.** 0% (inactive)

**Q.** Cc1cc(C(=O)N2CCC(C(=O)O)CC2)c(C(F)(F)F)o1 was tested. Which inhibition did it give?
**A.** 0% (inactive)

**Q.** Which inhibition does the source give for CCCc1cc(=O)[nH]c(SCc2cc(=O)oc3c(C)c(C)ccc23)n1 here?
**A.** -10.5% (inactive)

**Q.** Cc1cccc(N2C(=O)CC(SC(N)=Nc3ccccc3)C2=O)c1 (stereo not drawn) was tested. Which inhibition did it give?
**A.** -1.7% (inactive)

**Q.** With NC(=O)c1c(NC(=O)CSc2nc(N)cc(=O)[nH]2)sc2c1CCCC2 as the molecule, how does the inhibition read?
**A.** 0.4% (inactive)

**Q.** With CCn1c(=N)c(C(=O)NCCCOC)cc2c(=O)n3cccc(C)c3nc21 as the molecule, how does the inhibition read?
**A.** 19.3% (inactive)

**Q.** Which inhibition does the source give for COc1ccc(Nc2cc(=O)n(-c3ccccc3)c3c2c(=O)n(C)c(=O)n3C)cc1 here?
**A.** -0.7% (inactive)

**Q.** For COC(=O)c1ccc(C(=O)OC)c(NC(=S)N2CCN(c3ccc(F)cc3)CC2)c1, which inhibition is on record?
**A.** 8.1% (inactive)

**Q.** Which inhibition does the source give for CC(=O)Nc1nc2c(s1)C(=O)NCC(C)(C)C2 here?
**A.** 1% (inactive)
